# Measurements from publication PMC5644118 (Chemical Science, 2014).
# Molecular target: heparin-stabilized human rhSkin β-tryptase (Homo sapiens, UniProt P20231)
# Assay: β-tryptase enzyme inhibition assay
# Assay type: biochemical
# How it was run: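 Heparin-stabilized recombinant human skin β-tryptase in 50 mM Tris-HCl, pH 7.4, run in a high-throughput format. Activity was read as release of free AMC from the cleaved Gly-Pro-Arg-AMC peptide substrate. Inhibition mode was assessed by Dixon plots (1/v against inhibitor concentration) at substrate 25, 50, 75, 100, 150 and 200 μM.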
# Sequence of heparin-stabilized human rhSkin β-tryptase (P20231 31-275): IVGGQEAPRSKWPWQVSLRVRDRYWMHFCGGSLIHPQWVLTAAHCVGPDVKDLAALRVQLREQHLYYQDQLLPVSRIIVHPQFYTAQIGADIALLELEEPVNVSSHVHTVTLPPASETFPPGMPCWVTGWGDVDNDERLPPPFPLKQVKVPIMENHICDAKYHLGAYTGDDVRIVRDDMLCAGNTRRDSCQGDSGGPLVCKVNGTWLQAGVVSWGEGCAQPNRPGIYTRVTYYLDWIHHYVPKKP
smiles,measurement,value
C[C@H](NC(=O)CNC(=O)CCC(=O)N/N=C/c1cc(/C=N/NC(=O)CCC(=O)NCC(=O)N[C@@H](C)C(=O)N[C@@H](Cc2ccccc2)C(=O)N[C@@H](CCC(=O)O)C(N)=O)cc(/C=N/NC(=O)CCC(=O)NCC(=O)N[C@@H](C)C(=O)N[C@@H](Cc2ccccc2)C(=O)N[C@@H](CCC(=O)O)C(N)=O)c1)C(=O)N[C@@H](Cc1ccccc1)C(=O)N[C@@H](CCC(=O)O)C(N)=O [5(E)3],inhibition of β-tryptase (in words),no inhibition of β-tryptase at all
